Laboratory results reported in ChEMBL document CHEMBL3425469, “Discovery of imidazo[2,1-b]thiazole HCV NS4B inhibitors exhibiting synergistic effect with other direct-acting antiviral agents” (J Med Chem, 2015).

How the values were obtained:
Hepatitis C virus [1] = test: Antiviral activity against Hepatitis C virus genotype 1b Con 1 infected in human HuH7 cells at 80 nM after 72 hrs by luciferase assay in presence of 15 uM clemizole; type: functional, Hepacivirus hominis, Huh-7
Method in brief: (§1)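 Huh-7 cells stably carrying a GT1b Con1 bicistronic luciferase replicon, seeded at 8000 cells/well. The test compound and the partner DAA are dosed orthogonally at various concentrations, final 0.5% DMSO, then incubated 72 h at 37°C. Bright-Glo luciferase read-out gives replicon inhibition as % of untreated control. Cytotoxicity is checked in parallel by CellTiter-Fluor. CI and DRI are derived by the Chou–Talalay median-effect method.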

Hepatitis C virus [2] = test: Antiviral activity against Hepatitis C virus genotype 1b Con 1 infected in human HuH7 cells at 5 nM after 72 hrs by luciferase assay in presence of 15 uM clemizole; type: functional, Hepacivirus hominis, Huh-7; method in brief: as §1
Hepatitis C virus [3] = test: Antiviral activity against Hepatitis C virus genotype 1b Con 1 infected in human HuH7 cells at 20 nM after 72 hrs by luciferase assay in presence of 6 nM simeprevir; type: functional, Hepacivirus hominis, Huh-7; method in brief: as §1
Hepatitis C virus [4] = test: Antiviral activity against Hepatitis C virus genotype 1b harboring Y93H NS5A mutation transfected in human HuH7 cells after 72 hrs by luciferase assay; type: functional, cell-based, Hepacivirus hominis; conditions: Huh-7, 72 h
Method in brief: (§2)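 Huh-7 cells were transiently electroporated with genotype 1b replicon RNA carrying the specified mutation and plated at 10000 cells/well. Compounds were added at 0.5% DMSO final for 72 h at 37°C. Read-out was Bright-Glo luciferase. EC50 is the mean of two independent runs within 2-fold of each other. A reference drug EC50 was measured alongside each mutant replicon to validate it.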

Hepatitis C virus [5] = test: Antiviral activity against Hepatitis C virus genotype 1b Con 1 infected in human HuH7 cells at 20 nM after 72 hrs by luciferase assay in presence of 30 nM sofobuvir; type: functional, Hepacivirus hominis, Huh-7; method in brief: as §1
Hepatitis C virus [6] = test: Antiviral activity against Hepatitis C virus genotype 1b Con 1 infected in human HuH7 cells at 10 nM after 72 hrs by luciferase assay in presence of 7.5 uM clemizole; type: functional, Hepacivirus hominis, Huh-7
Method in brief: (§3)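 Stable Con1 GT1b bicistronic luciferase replicon in Huh-7 cells, 8000 cells/well. Test compound and a marketed DAA or clemizole added alone or together at varied concentrations, 0.5% DMSO final. 72 h at 37°C, then luciferase read with Bright-Glo. Inhibition expressed as % of untreated control, with cytotoxicity run in parallel. CI and DRI derived by the Chou–Talalay median-effect method.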

Hepatitis C virus [7] = test: Antiviral activity against Hepatitis C virus genotype 1b Con 1 infected in human HuH7 cells at 20 nM after 72 hrs by luciferase assay in presence of 0.02 nM daclatasvir; type: functional, Hepacivirus hominis, Huh-7; method in brief: as §3
Hepatitis C virus [8] = test: Antiviral activity against Hepatitis C virus genotype 1b harboring H94R mutation transfected in human HuH7 cells after 72 hrs by luciferase assay; type: functional, cell-based, Hepacivirus hominis; conditions: Huh-7, 72 h; method in brief: as §2
Hepatitis C virus [9] = test: Antiviral activity against Hepatitis C virus genotype 1b Con 1 infected in human HuH7 cells at 20 nM after 72 hrs by luciferase assay in presence of 7.5 uM clemizole; type: functional, Hepacivirus hominis, Huh-7; method in brief: as §1
Hepatitis C virus [10] = test: Antiviral activity against Hepatitis C virus genotype 1b harboring F98C mutation transfected in human HuH7 cells after 72 hrs by luciferase assay; type: functional, cell-based, Hepacivirus hominis; conditions: Huh-7, 72 h; method in brief: as §2
Hepatitis C virus [11] = test: Antiviral activity against Hepatitis C virus genotype 1b Con 1 infected in human HuH7 cells at 2.5 nM after 72 hrs by luciferase assay in presence of 12.5 uM clemizole; type: functional, Hepacivirus hominis, Huh-7; method in brief: as §3
Hepatitis C virus [12] = test: Antiviral activity against Hepatitis C virus genotype 1b Con 1 infected in human HuH7 cells at 80 nM after 72 hrs by luciferase assay in presence of 60 nM sofobuvir; type: functional, Hepacivirus hominis, Huh-7; method in brief: as §1
Hepatitis C virus [13] = test: Antiviral activity against Hepatitis C virus genotype 1b Con 1 infected in human HuH7 cells at 80 nM after 72 hrs by luciferase assay in presence of 24 nM simeprevir; type: functional, Hepacivirus hominis, Huh-7; method in brief: as §1
Hepatitis C virus [14] = test: Antiviral activity against Hepatitis C virus genotype 1b harboring V105M mutation transfected in human HuH7 cells after 72 hrs by luciferase assay; type: functional, cell-based, Hepacivirus hominis; conditions: Huh-7, 72 h; method in brief: as §2
Hepatitis C virus [15] = test: Antiviral activity against Hepatitis C virus genotype 1b Con 1 infected in human HuH7 cells at 80 nM after 72 hrs by luciferase assay in presence of 17.5 uM clemizole; type: functional, Hepacivirus hominis, Huh-7; method in brief: as §1
Hepatitis C virus [16] = test: Antiviral activity against Hepatitis C virus genotype 1b Con 1 infected in human HuH7 cells at 10 nM after 72 hrs by luciferase assay in presence of 120 nM sofobuvir; type: functional, Hepacivirus hominis, Huh-7; method in brief: as §3
Hepatitis C virus [17] = test: Antiviral activity against Hepatitis C virus genotype 1b Con 1 infected in human HuH7 cells at 10 nM after 72 hrs by luciferase assay in presence of 12.5 uM clemizole; type: functional, Hepacivirus hominis, Huh-7; method in brief: as §3
Hepatitis C virus [18] = test: Antiviral activity against Hepatitis C virus genotype 1b Con 1 infected in human HuH7 cells at 20 nM after 72 hrs by luciferase assay in presence of 10 uM clemizole; type: functional, Hepacivirus hominis, Huh-7; method in brief: as §3
Hepatitis C virus [19] = test: Antiviral activity against Hepatitis C virus genotype 1b Con 1 infected in human HuH7 cells at 80 nM after 72 hrs by luciferase assay in presence of 0.16 nM daclatasvir; type: functional, Hepacivirus hominis, Huh-7; method in brief: as §1
Hepatitis C virus [20] = test: Antiviral activity against Hepatitis C virus genotype 1b Con 1 infected in human HuH7 cells at 5 nM after 72 hrs by luciferase assay in presence of 17.5 uM clemizole; type: functional, Hepacivirus hominis, Huh-7; method in brief: as §1
Hepatitis C virus [21] = test: Antiviral activity against Hepatitis C virus genotype 1b Con 1 infected in human HuH7 cells at 2.5 nM after 72 hrs by luciferase assay in presence of 7.5 uM clemizole; type: functional, Hepacivirus hominis, Huh-7; method in brief: as §3
Hepatitis C virus [22] = test: Antiviral activity against Hepatitis C virus genotype 1b Con 1 infected in human HuH7 cells at 2.5 nM after 72 hrs by luciferase assay in presence of 0.04 nM daclatasvir; type: functional, Hepacivirus hominis, Huh-7; method in brief: as §3
Hepatitis C virus [23] = test: Antiviral activity against Hepatitis C virus genotype 1b Con 1 infected in human HuH7 cells at 10 nM after 72 hrs by luciferase assay in presence of 10 uM clemizole; type: functional, Hepacivirus hominis, Huh-7; method in brief: as §3
Hepatitis C virus [24] = test: Antiviral activity against Hepatitis C virus genotype 1b Con 1 infected in human HuH7 cells at 160 nM after 72 hrs by luciferase assay in presence of 0.08 nM daclatasvir; type: functional, Hepacivirus hominis, Huh-7; method in brief: as §3
Hepatitis C virus [25] = test: Antiviral activity against Hepatitis C virus genotype 1b Con 1 infected in human HuH7 cells at 40 nM after 72 hrs by luciferase assay in presence of 12.5 uM clemizole; type: functional, Hepacivirus hominis, Huh-7; method in brief: as §1
Hepatitis C virus [26] = test: Antiviral activity against Hepatitis C virus genotype 1b Con 1 infected in human HuH7 cells at 2.5 nM after 72 hrs by luciferase assay in presence of 6 nM simeprevir; type: functional, Hepacivirus hominis, Huh-7; method in brief: as §3
Hepatitis C virus [27] = test: Antiviral activity against Hepatitis C virus genotype 1b Con 1 infected in human HuH7 cells at 80 nM after 72 hrs by luciferase assay in presence of 12.5 uM clemizole; type: functional, Hepacivirus hominis, Huh-7; method in brief: as §1
Hepatitis C virus [28] = test: Antiviral activity against Hepatitis C virus genotype 1b Con 1 infected in human HuH7 cells at 160 nM after 72 hrs by luciferase assay in presence of 10 uM clemizole; type: functional, Hepacivirus hominis, Huh-7; method in brief: as §3
Hepatitis C virus [29] = test: Antiviral activity against Hepatitis C virus genotype 1b Con 1 infected in human HuH7 cells at 40 nM after 72 hrs by luciferase assay in presence of 3 nM simeprevir; type: functional, Hepacivirus hominis, Huh-7; method in brief: as §1
Hepatitis C virus [30] = test: Antiviral activity against Hepatitis C virus genotype 1b Con 1 infected in human HuH7 cells at 160 nM after 72 hrs by luciferase assay in presence of 24 nM simeprevir; type: functional, Hepacivirus hominis, Huh-7; method in brief: as §3

O=C(c1nc2scc(C3CC3)n2c1Cl)N1CCN(C2CCCC2)C(=O)C1
CI (Hepatitis C virus [1]): 1 | CI (Hepatitis C virus [2]): 0.99 | CI (Hepatitis C virus [3]): 0.48 | EC50 (Hepatitis C virus [4]): 0.014 µM | CI (Hepatitis C virus [5]): 0.83 | CI (Hepatitis C virus [6]): 0.54 | CI (Hepatitis C virus [7]): 0.98 | EC50 (Hepatitis C virus [8]): 3.98 µM | CI (Hepatitis C virus [9]): 0.56 | EC50 (Hepatitis C virus [10]): 27.1 µM | CI (Hepatitis C virus [11]): 1.07 | CI (Hepatitis C virus [12]): 0.64 | CI (Hepatitis C virus [13]): 0.87 | EC50 (Hepatitis C virus [14]): 27.2 µM | CI (Hepatitis C virus [15]): 1.11 | CI (Hepatitis C virus [16]): 0.7 | CI (Hepatitis C virus [17]): 0.81 | CI (Hepatitis C virus [18]): 0.61 | CI (Hepatitis C virus [19]): 0.73 | CI (Hepatitis C virus [20]): 1.26 | CI (Hepatitis C virus [21]): 0.72 | CI (Hepatitis C virus [22]): 0.89 | CI (Hepatitis C virus [23]): 0.68 | CI (Hepatitis C virus [24]): 0.42 | CI (Hepatitis C virus [25]): 0.76 | CI (Hepatitis C virus [26]): 0.59 | CI (Hepatitis C virus [27]): 0.95 | CI (Hepatitis C virus [28]): 1.09 | CI (Hepatitis C virus [29]): 0.74 | CI (Hepatitis C virus [30]): 0.87
